Assay results published in ChEMBL document CHEMBL4680101, “Discovery and Optimization of Allosteric Inhibitors of Mutant Isocitrate Dehydrogenase 1 (R132H IDH1) Displaying Activity in Human Acute Myeloid Leukemia Cells” (J Med Chem, 2016).
Values joined by “and” are separate entries in the source; they are usually repeats but may differ in a detail not shown here. Equal values may be shown once. Active and inactive are the calls of the source. The rule behind the calls is not given here.

Key:
[1] = biological target: T1, Isocitrate dehydrogenase [NADP] cytoplasmic (Homo sapiens, UniProt O75874, R132H); experiment: Allosteric inhibition of IDH1 R132H mutant (unknown origin) expressed in HEK293T cells assessed as reduction in 2-HG production incubated for 48 hrs by LC-MS/MS analysis; type: cell-based
T1 sequence (O75874 2-414 R132H limits assumed): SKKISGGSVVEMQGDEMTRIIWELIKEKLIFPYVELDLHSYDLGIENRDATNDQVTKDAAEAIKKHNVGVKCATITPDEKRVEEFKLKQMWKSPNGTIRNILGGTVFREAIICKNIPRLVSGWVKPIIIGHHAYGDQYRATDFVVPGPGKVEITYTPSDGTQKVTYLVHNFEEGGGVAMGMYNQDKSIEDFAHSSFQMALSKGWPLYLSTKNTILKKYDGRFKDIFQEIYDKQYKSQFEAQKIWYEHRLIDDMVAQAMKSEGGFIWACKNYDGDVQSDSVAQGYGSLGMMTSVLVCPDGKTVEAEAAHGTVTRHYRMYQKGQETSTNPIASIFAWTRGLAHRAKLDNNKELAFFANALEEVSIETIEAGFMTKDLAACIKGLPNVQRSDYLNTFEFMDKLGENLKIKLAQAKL
In short: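 HEK293T cells reverse-transfected with pcDNA3.1 IDH1 R132H (Lipofectamine 2000), 6 h at 37 °C in 1% FBS plating medium, then assay medium. Compound added in DMSO (0.15% final), 48 h at 37 °C. Medium 2-HG quantified by HILIC LC-MS/MS with D3-2-HG internal standard, normalised to Hoechst nuclear count. Mean of two biological replicates.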

[2] = tested on: HeLa; experiment: Cytotoxicity in human HeLa cells; type: cell-based
[3] = biological target: T1, Isocitrate dehydrogenase [NADP] cytoplasmic; experiment: Inhibition of IDH1 R132H mutant (unknown origin) using alpha-ketoglutarate and NADPH incubated for 60 mins by fluorescence based assay
[4] = biological target: Isocitrate dehydrogenase [NADP] cytoplasmic (Homo sapiens, UniProt O75874); experiment: Inhibition of wild type IDH1 (unknown origin) using alpha-ketoglutarate and NADPH incubated for 30 mins by fluorescence based assay
Sequence of Isocitrate dehydrogenase [NADP] cytoplasmic (Homo sapiens, UniProt O75874) (O75874 whole entry): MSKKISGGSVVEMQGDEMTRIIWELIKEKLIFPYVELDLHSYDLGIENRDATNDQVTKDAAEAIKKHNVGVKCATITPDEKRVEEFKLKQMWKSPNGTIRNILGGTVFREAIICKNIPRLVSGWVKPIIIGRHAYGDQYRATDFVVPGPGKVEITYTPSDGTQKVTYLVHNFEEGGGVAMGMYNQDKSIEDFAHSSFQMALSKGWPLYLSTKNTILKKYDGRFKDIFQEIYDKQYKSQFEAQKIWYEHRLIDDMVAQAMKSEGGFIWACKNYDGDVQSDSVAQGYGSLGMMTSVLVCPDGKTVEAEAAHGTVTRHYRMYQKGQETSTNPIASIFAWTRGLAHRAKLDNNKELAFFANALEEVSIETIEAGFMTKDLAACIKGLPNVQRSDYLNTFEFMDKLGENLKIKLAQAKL

Row | Structure (SMILES) | IC50 [3] | also measured
1 | CC(C)CCOc1nc(N2CCC[C@@H](CC(=O)O)C2)ccc1C(=O)NC1C2CC3CC1CC(O)(C3)C2 (some centres undefined) | 1.3 µM | IC50 [1]: 8.5 µM; IC50 [2]: > 30 µM
2 | O=C(NC1C2CC3CC1CC(O)(C3)C2)c1ccc(N2C[C@@H]3[C@H](C2)[C@H]3C(=O)O)nc1SC1CCCC1 (some centres undefined) | 3 µM and 1.6 µM | inhibition [4]: inactive
3 | CC(C)CCSc1nc(N2CCC[C@@H](CC(=O)O)C2)ccc1C(=O)NC1C2CC3CC1CC(O)(C3)C2 (some centres undefined) | 10.1 µM and 7.6 µM | inhibition [4]: inactive
4 | CC(C)CCOc1nc(N2C[C@@H]3[C@H](C2)[C@H]3C(=O)O)ccc1C(=O)NCc1cccc(O)c1 | 6.3 µM | –
5 | CC(C)CCOc1nc(N2CC[C@H](CC(=O)O)C2)ccc1C(=O)NC1C2CC3CC1CC(O)(C3)C2 (some centres undefined) | 1.2 µM | –
6 | CC(C)CCOc1nc(N2C[C@@H]3[C@H](C2)[C@H]3C(=O)O)ccc1C(=O)N[C@H](C)c1ccccc1 | 5.4 µM | –
7 | CC(C)CCOc1nc(N2C[C@@H]3[C@H](C2)[C@H]3C(=O)O)ccc1C(=O)NC1CCCCCC1 | 3.9 µM | –
8 | CC(C)CCOc1nc(N2CCC(C(=O)O)CC2)ccc1C(=O)NC1C2CC3CC1CC(O)(C3)C2 (centres undefined) | 3.4 µM | –
9 | CC(C)CCSc1nc(N2C[C@@H]3[C@H](C2)[C@H]3C(=O)O)ccc1C(=O)NC1C2CC3CC1CC(O)(C3)C2 (some centres undefined) | 1.63 µM and 1.4 µM | inhibition [4]: inactive
10 | Cc1ccccc1COc1nc(N2CCC[C@@H](CC(=O)O)C2)ccc1C(=O)NC1C2CC3CC1CC(O)(C3)C2 (some centres undefined) | 0.69 µM | –
11 | CC(C)CCOc1nc(N2C[C@@H]3[C@H](C2)[C@H]3C(=O)O)ccc1C(=O)Nc1ccc(O)cc1 | 5 µM | –
12 | CC(C)CCOc1nc(N2C[C@@H]3[C@H](C2)[C@H]3C(=O)O)ccc1C(=O)N[C@@H](CO)c1ccccc1 | 5.6 µM | –
13 | O=C(O)C[C@@H]1CCCN(c2ccc(C(=O)NC3C4CC5CC3CC(O)(C5)C4)c(OCc3ccccc3)n2)C1 (some centres undefined) | 2.3 µM | –
14 | CC(C)CCOc1nc(N2C[C@@H]3[C@H](C2)[C@H]3C(=O)O)ccc1C(=O)Nc1cccc(B(O)O)c1 | 4.6 µM | –
15 | CC(C)CCOc1nc(N2C[C@@H]3[C@H](C2)[C@H]3C(=O)O)ccc1NC(=O)NC1CCCCC1 | > 50 µM | –
16 | CC(C)CCOc1nc(N2C[C@@H]3[C@H](C2)[C@H]3C(=O)O)ccc1C(=O)NC1CCCCC1 | 7.9 µM | –
17 | CC(C)CCOc1nc(N2C[C@@H]3[C@H](C2)[C@H]3C(=O)O)ccc1C(=O)N[C@@H](C)c1ccccc1 | 4.4 µM | –
18 | CC(C)CCOc1nc(N2C[C@@H]3[C@H](C2)[C@H]3C(=O)O)ccc1C(=O)N(C)Cc1ccccc1 | 7.4 µM | –
19 | CC(C)CCOc1nc(N2C[C@@H]3[C@H](C2)[C@H]3C(=O)O)ccc1C(=O)NCc1cccc(Cl)c1 | 6.5 µM | –
20 | CCOC(=O)[C@H]1[C@@H]2CN(c3ccc(C(=O)NC4C5CC6CC4CC(O)(C6)C5)c(OCCC(C)C)n3)C[C@@H]21 (some centres undefined) | 13.5 µM | –
21 | CC(C)CCOc1nc(Nc2nc(CC(=O)O)cs2)ccc1C(=O)NC1C2CC3CC1CC(O)(C3)C2 (centres undefined) | > 50 µM | –
22 | CC(C)CCOc1nc(Nc2cccc(C(=O)O)c2)ccc1C(=O)NC1C2CC3CC1CC(O)(C3)C2 (centres undefined) | 11 µM | –
23 | CC(C)CCOc1nc(N2C[C@@H]3[C@H](C2)[C@H]3C(=O)O)ccc1C(=O)NCCc1ccccc1 | 3.9 µM | –
24 | CC(C)CCOc1nc(N2C[C@@H]3[C@H](C2)[C@H]3C(=O)O)ccc1C(=O)NC[C@H](O)c1ccccc1 | 3 µM | –
25 | O=C(O)C[C@H]1CCN(c2ccc(C(=O)NC3C4CC5CC3CC(O)(C5)C4)c(SC3CCCCC3)n2)C1 (some centres undefined) | 2.3 µM and 2.2 µM | inhibition [4]: inactive
26 | CC(C)CCOc1nc(N2C[C@@H]3[C@H](C2)[C@H]3C(=O)O)ccc1C(=O)NC1CCC(O)CC1 (some centres undefined) | 8.2 µM | –

More lines, main results first:

Row | IC50 [3] | Structure (SMILES) | also measured
27 | > 50 µM | COc1nc(N2CCC[C@@H](CC(=O)O)C2)ccc1C(=O)NC1CCCCC1 | IC50 [1]: > 30 µM; IC50 [2]: > 30 µM
28 | 5.6 µM | O=C(O)C[C@@H]1CCCN(c2ccc(C(=O)NC3CCCCC3)c(OCc3ccccc3F)n2)C1 | IC50 [1]: 16 µM; IC50 [2]: > 30 µM
29 | 16 µM | CCC(C)COc1nc(N2CCC[C@@H](CC(=O)O)C2)ccc1C(=O)NC1CCCCC1 (some centres undefined) | –
30 | 7.2 µM | CC1(C)CC(Oc2nc(N3CCC[C@@H](CC(=O)O)C3)ccc2C(=O)NC2CCCCC2)C1 | –
31 | > 50 µM | CN(C)CCOc1nc(N2CCC[C@@H](CC(=O)O)C2)ccc1C(=O)NC1CCCCC1 | –
32 | > 50 µM | O=C(O)C[C@@H]1CCCN(c2ccc(C(=O)NC3CCCCC3)c(NCc3ccccc3)n2)C1 | –
33 | > 50 µM | O=C(O)C[C@@H]1CCCN(c2ccc(C(=O)NC3CCCCC3)c(OC3CCC3)n2)C1 | –
34 | > 50 µM | O=C(O)C[C@@H]1CCCN(c2ccc(C(=O)NC3CCCCC3)c(NC3CCCC3)n2)C1 | –
35 | > 50 µM | COCCOc1nc(N2CCC[C@@H](CC(=O)O)C2)ccc1C(=O)NC1CCCCC1 | –
36 | 8 µM | O=C(O)C[C@@H]1CCCN(c2ccc(C(=O)NC3CCCCC3)c(OCCC3CC3)n2)C1 | –
37 | 14 µM | CC1CC1COc1nc(N2CCC[C@@H](CC(=O)O)C2)ccc1C(=O)NC1CCCCC1 (some centres undefined) | –
38 | > 50 µM | CCOc1nc(N2CCC[C@@H](CC(=O)O)C2)ccc1C(=O)NC1CCCCC1 | –
39 | 7.6 µM | CC(C)(C)CCOc1nc(N2CCC[C@@H](CC(=O)O)C2)ccc1C(=O)NC1CCCCC1 | –
40 | > 50 µM | CCC(C)Oc1nc(N2CCC[C@@H](CC(=O)O)C2)ccc1C(=O)NC1CCCCC1 (some centres undefined) | –
41 | 43 µM | O=C(O)C[C@@H]1CCCN(c2ccc(C(=O)NC3CCCCC3)c(OCCc3ccccc3)n2)C1 | –
42 | 39 µM | O=C(O)C[C@@H]1CCCN(c2ccc(C(=O)NC3CCCCC3)c(SCc3ccccc3)n2)C1 | –
43 | 12 µM | CCCCOc1nc(N2CCC[C@@H](CC(=O)O)C2)ccc1C(=O)NC1CCCCC1 | –
44 | 5.9 µM | C[C@@H](Oc1nc(N2CCC[C@@H](CC(=O)O)C2)ccc1C(=O)NC1CCCCC1)c1ccccc1 | –
